# UCH37 DUB inh: human UCH37 deubiquitinating enzyme inhibition; Q9Y5K5; purified proteasome/UCH37, Ub-AMC cleavage fluorescence; inhibition, % (no concentration beside the values); hit rate 0.33% among 330,000;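 active means mean inhibition over replicate wells above about 20%, limit read from the data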;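 further: 0% = compound-free wells with enzyme and 100% = wells lacking proteasome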
# Target sequence (Q9Y5K5 whole entry, looked up): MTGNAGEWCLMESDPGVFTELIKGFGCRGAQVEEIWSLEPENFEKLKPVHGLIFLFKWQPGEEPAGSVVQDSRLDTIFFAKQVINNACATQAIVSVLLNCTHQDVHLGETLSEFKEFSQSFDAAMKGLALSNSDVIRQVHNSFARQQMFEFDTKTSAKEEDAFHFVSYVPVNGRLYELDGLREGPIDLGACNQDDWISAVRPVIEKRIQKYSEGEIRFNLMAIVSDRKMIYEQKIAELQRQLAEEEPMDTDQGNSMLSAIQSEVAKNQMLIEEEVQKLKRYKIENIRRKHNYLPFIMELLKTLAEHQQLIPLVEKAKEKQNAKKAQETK
#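 Signal – fluorescence, ex 355 nm, em 460 nm · System – Proteasome-bound UCH37 · Input – 0.15 nM proteasome as dispensed · Timing – 30 min preincubation with enzyme, 25 min cleavage at room temperature · Read-out basis – percent inhibition of cleavage signal versus uninhibited and no-proteasome wells · Medium – Tris-HCl pH 7.4 with ATP-MgCl2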
# AHR activator: human AHR activation; P35869; AHR-responsive luciferase reporter cells, luminescence; activation, % at 5 µM; hit rate 2.5% among 320,000; AID 2796; in the data active means activation above about 47%;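 further: 0% = vehicle wells and 100% = reference agonist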
# Arrestin-AP2 inh: inhibitors of human beta-arrestin and AP2 interaction; hit rate 0.31% among 340,000; inhibition, % at 10 µM; FITC-arrestin peptide / GST-AP2 beads, flow cytometry; AP2 beta2 appendage carries R879A mutation;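 active means inhibition above a set limit, near 3 SD of compounds lacking own fluorescence, cut at about 54% in these data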;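 further: plate controls were DMSO wells for no effect and 5 µM unlabelled arrestin peptide for full effect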
#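 System: GST-tagged AP2 beta2-adaptin appendage (R879A) on 4 µm glutathione beads / Reagent: FITC-arrestin peptide, 50 nM / Detection: HyperCyt-sampled flow cytometry, FL1 channel, ex 488/em 535 nm / Timing: 12 min plus 1 h, RT / Buffer or medium: PBS plus Tween 20 (0.05%) and BSA (0.1%)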
# APOBEC3A inh: blocks human APOBEC3A ssDNA deamination | P31941 | recombinant A3A, FAM/TAMRA ssDNA deamination fluorescence | inhibition, % at 20 µM | hit rate 0.41% among 330,000;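 active means at least 40% inhibition at 20 µM here, with at most 30% in a related deaminase screen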;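 further: plate controls were A3A with DMSO for no effect and wells lacking A3A enzyme for full effect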
# Target sequence (P31941 whole entry, looked up): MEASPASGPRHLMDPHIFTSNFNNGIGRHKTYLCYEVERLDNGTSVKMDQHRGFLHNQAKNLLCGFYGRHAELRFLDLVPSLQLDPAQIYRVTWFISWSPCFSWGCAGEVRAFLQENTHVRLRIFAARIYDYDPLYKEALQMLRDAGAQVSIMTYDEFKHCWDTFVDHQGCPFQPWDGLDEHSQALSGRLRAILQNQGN
# APOBEC3G inh: inhibitors of human APOBEC3G DNA deaminase | hit rate 0.28% among 330,000 | Q9HC16 | inhibition, % at 20 µM | recombinant A3G, ssDNA deamination FAM/TAMRA fluorescence | AID 493012;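 active means inhibition of at least 40% at 20 µM, with no more than 30% in the related APOBEC3A deaminase screen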;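 further: plate controls were DMSO wells with A3G for no effect and wells lacking A3G enzyme for full effect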
# PolyA inh: yeast polyadenylation inhibition | activity score, % at 12 µM | hit rate 0.02% among 300,000 | S. cerevisiae SKY197-pL101 polyadenylation reporter, beta-gal luminescence; efflux-impaired pdr1/pdr3 knockout yeast; score 100 = 6 SD above DMSO | AID 1875;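 active means lowest replicate activity score at least 50, where 100 means six control SD above control mean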;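 further: yeast exposed to compound for 9 h at 30 °C; higher score means more reporter readthrough which indicates perturbed polyadenylation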
# * = called active by the depositor; i = inactive; ? = inconclusive; / = no result given. An excerpt weighted towards active compounds, which were near 3.4% of everything screened.
SMILES,UCH37 DUB inh,AHR activator,Arrestin-AP2 inh,APOBEC3A inh,APOBEC3G inh,PolyA inh
O=C(Nc1ccc(-c2csc(Nc3ccccc3)n2)cc1)c1ccccc1,2,46,2,0,0,7
Cc1c(O)ccc(C(Cc2ccc3ccccc3n2)=NO)c1O,2,/,/,/,/,/
COc1cc(NC(=O)c2cccc(Cl)c2)c(OC)cc1NC(=O)CN1CCOCC1,-1,63*,21,-20,-4,-5
CCc1ccc(N2CC(C(=O)NN=Cc3cc([N+](=O)[O-])ccc3O)CC2=O)cc1 (stereo not drawn),1,/,/,/,/,/
O=C(CSc1nc2ccccc2[nH]1)Nc1ccccc1F,3,2,2,1,0,-11
O=[N+]([O-])c1cc(C=NO)ccc1Sc1ccccc1,-1,/,/,/,/,/
O=C(Nc1nnc(Cc2ccc([N+](=O)[O-])cc2)s1)c1ccc2c(c1)OCO2,-1,55*,17,1,-7,12
Cc1c(C(=O)Nc2nc3ccccc3[nH]2)oc2c(Cl)cccc12,-10,66*,5,-3,-6,6
Cc1ccc2c(c1)N1C(=O)c3ccccc3C1C1=C(CC(C)(C)CC1=O)N2 (stereo not drawn),4,50*,18,-5,-7,9
Cc1ccc2nc(N(CCN(C)C)C(=O)c3ccc4c(c3)OCCO4)sc2c1,6,21,0,1,4,-6
CSc1nsc(SCC(=O)Nc2ccc(Br)cn2)n1,3,48*,0,4,-3,3
CCN(CC(=O)Nc1ccc(OC)cc1)C(=O)c1oc2c(Cl)cccc2c1C,1,53*,7,3,-6,6
CCn1cnc2sc(C(=O)Nc3ccccc3OC)c(C)c2c1=O,-34,68*,36,4,-6,-18
Cc1ccc(-c2nnc(-c3ccc4c(c3)OCO4)o2)cc1,-39,79*,-6,-1,-1,/
COc1cccc(C(C)=NNc2ncc(Cl)cc2Cl)c1,5,/,/,/,/,/
c1ccc(-c2ccc(C3=Nn4c(nnc4-c4cc(-c5ccccc5)n[nH]4)SC3)cc2)cc1,7,31,6,-2,-6,16
Clc1ccc(C2Nc3cccc4cccc(c34)N2)cc1Cl,5,36,8,3,21,-19
Cc1cc(C=Nn2cnnc2)c(C)n1-c1cccc(Cl)c1,1,/,/,/,/,/
CCn1c(NC(=S)Nc2ccccc2)nc2ccccc21,4,56*,24,-5,-7,-11
Nc1nnc(CC(=O)NN=Cc2cc([N+](=O)[O-])cc(Br)c2O)s1,8,/,/,/,/,/
Cn1c(=O)c2c(nc(NN=Cc3ccncc3)n2Cc2ccccc2)n(C)c1=O,9,/,/,/,/,/
O=C(CSc1nc2ccccc2[nH]1)N=Nc1c(O)[nH]c2ccccc12,7,53*,12,-6,-15,20
Cc1cc2c(C)ccc(C)c2nc1SCC(=O)c1cccs1,5,58*,2,-2,8,-12
COc1cc(C=NNC(=S)NCC2CCCO2)cc(OC)c1OC (stereo not drawn),5,/,/,/,/,/
Oc1ccc(NC(=S)N=Nc2c(O)[nH]c3ccc(Br)cc23)cc1,4,/,1,7,4,-34
SMILES,UCH37 DUB inh,AHR activator,Arrestin-AP2 inh,APOBEC3A inh,APOBEC3G inh,PolyA inh
NC(N)=Nc1nc(-c2ccccc2)c2ccccc2n1,-43,68*,4,0,-3,-8
Cc1ccc(-c2cc(C(=O)NN=Cc3ccccc3)n[nH]2)o1,0,/,/,/,/,/
N#C/C(=C(\O)Cc1ccccc1)c1nc2ccccc2[nH]1,-3,50*,5,1,-13,36
Cc1cccc(NCC(=O)N/N=C\c2c[nH]c3ccccc23)c1,/,78*,2,-4,-7,7
O=C(COc1ccccc1)Nc1nc(-c2cccnc2)cs1,0,55*,-4,-6,-6,/
Cc1ccc(C(=O)Nc2cc(Cl)ccc2Oc2ccccc2)cc1[N+](=O)[O-],2,67*,-2,0,-2,8
Cc1ccc(CN2CCN(N=Cc3cccnc3)CC2)c(C)c1,4,/,/,/,/,/
Brc1ccccc1-c1nc(-c2ccccc2)no1,-1,50*,/,7,3,-11
Cc1ccccc1OCCOc1ccc([N+](=O)[O-])cc1C=Nn1cnnc1,2,/,/,/,/,/
Cn1c2ccccc2c2ncn(CCCN3CCOCC3)c(=O)c21,-34,50*,7,2,1,3
Cc1nc(NCCc2ccccc2F)c(C#N)c(C)c1[N+](=O)[O-],1,52*,1,3,-5,-2
Oc1cccc(Nc2nc(NCC3CCCO3)c3ccccc3n2)c1 (stereo not drawn),-13,79*,2,7,3,12
O=C1N=c2ccccc2=C1c1[nH]c(=S)[nH]c1O,2,61*,3,-1,-4,0
CCc1ccc(C(=O)Nc2ccc(C)c(NS(C)(=O)=O)c2)cc1,2,65*,-18,-4,-5,-6
Cc1ccc(-c2nc3cnccn3c2Nc2ccc3c(c2)OCO3)cc1,-29,56*,22,3,1,-12
COc1ccc(CNC(=O)CCc2nc(-c3ccccc3F)no2)c(OC)c1,-2,49*,28,0,-3,2
CCCc1cc(=O)[nH]c(SCC(=O)c2c(C)[nH]c3ccccc23)n1,7,60*,1,-3,-5,9
CC(C)(C)C(=O)[C@@H]1[C@@H]2C(=O)N(c3ccc4c(c3)OCCO4)C(=O)[C@@H]2C2c3ccccc3C=CN21 (stereo partly drawn),12,14,9,-3,-3,?
COc1cccc(-c2nc(-c3ccccc3)no2)c1,6,38,11,-4,-7,4
COc1ccccc1C(=O)N/N=C/c1ccc(Cl)s1,/,49*,-1,-5,-5,-4
COC(CNC(=O)c1ccc2c3c(onc13)-c1ccccc1C2=O)OC,20*,-1,42,-2,-8,-25
Cc1cc(C2=CC(=O)C[C@H](c3ccc4c(c3)OCO4)C2)ccc1F,-1,79*,-11,6,-2,/
CC(O)[C@H]1CC[C@H]2[C@@H]3CC[C@H]4C[C@@H](O)CC[C@]4(C)[C@H]3C(=NO)C[C@]12C (stereo partly drawn),0,/,/,/,/,/
CCC(=NNC(=O)Nc1ccccc1)c1ccccc1,1,/,/,/,/,/
O=c1[nH]n2c(=O)c3c([nH]c2c1N=Nc1cccc(Cl)c1)CCCC3,18,2,5,-2,-5,-10
SMILES,UCH37 DUB inh,AHR activator,Arrestin-AP2 inh,APOBEC3A inh,APOBEC3G inh,PolyA inh
CC(=O)N(N=C1C(=O)Nc2ccccc21)c1ccccc1,3,/,/,/,/,/
COc1ccc(/C=C2\C(=O)OCc3cc(OC)c(OC)cc32)cc1OC,/,7,8,-3,-11,-1
C=CCc1cccc(CNc2ccc(Br)cc2)c1O,6,71*,16,2,-5,3
O=c1oc2ccccc2n1CCn1c2ccccc2c2nc3ccccc3nc21,-14,22,-1,-18,-5,9
O=C(Nc1cccc(C(F)(F)F)c1)c1cc(S(=O)(=O)N2CCCCC2)ccc1N1CCOCC1,1,0,-1,3,2,11
Cc1cc(C)c(S(=O)(=O)/N=C2\C=C(NS(=O)(=O)c3ccccc3)C(=O)c3ccccc32)c(C)c1,/,20,6,5,3,-7
CN1c2ccsc2C(=NNc2ccccc2)CS1(=O)=O,4,/,/,/,/,/

# Source: PubChem
